Reference: ChEMBL document CHEMBL1145336, “1-aryl-3-(4-pyridine-2-ylpiperazin-1-yl)propan-1-one oximes as potent dopamine D4 receptor agonists for the treatment of erectile dysfunction” (J Med Chem, 2006)

Key:
D(4) dopamine receptor [1] = target: T1, D(4) dopamine receptor (Homo sapiens, UniProt P21917); experiment: Activity at human recombinant D4.4 receptor expressed in HEK293 cells by FLIPR assay; assay type: functional, cell-based
T1 sequence (P21917 whole entry): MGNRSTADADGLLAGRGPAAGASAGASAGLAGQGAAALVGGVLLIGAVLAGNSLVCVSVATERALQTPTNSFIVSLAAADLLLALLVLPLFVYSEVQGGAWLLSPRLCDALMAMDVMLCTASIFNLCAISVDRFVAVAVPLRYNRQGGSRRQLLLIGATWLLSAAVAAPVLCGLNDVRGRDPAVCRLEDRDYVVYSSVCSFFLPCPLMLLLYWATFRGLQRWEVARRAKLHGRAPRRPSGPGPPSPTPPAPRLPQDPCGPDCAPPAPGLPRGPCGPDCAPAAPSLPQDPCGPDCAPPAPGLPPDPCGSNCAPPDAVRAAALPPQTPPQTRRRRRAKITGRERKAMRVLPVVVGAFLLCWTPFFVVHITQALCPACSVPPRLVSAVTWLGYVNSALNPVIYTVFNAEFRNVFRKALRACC

D(4) dopamine receptor [2] = target: T1, D(4) dopamine receptor; experiment: Displacement of [3H]A-369508 from human recombinant D4.4 receptor expressed in HEK293 cell membrane; assay type: cell membranes
Summary of the method: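 Competition binding against the D4-selective agonist radioligand [3H]-A-369508, using membranes from HEK-293 cells engineered to express human D4.4. Mean values (SEM, n ≥ 4).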

D(2) dopamine receptor [3] = target: T2, D(2) dopamine receptor (Homo sapiens, UniProt P14416); experiment: Antagonist activity at human recombinant D2 receptor expressed in HEK293 cells by FLIPR assay; assay type: functional, cell-based
T2 sequence (P14416 whole entry): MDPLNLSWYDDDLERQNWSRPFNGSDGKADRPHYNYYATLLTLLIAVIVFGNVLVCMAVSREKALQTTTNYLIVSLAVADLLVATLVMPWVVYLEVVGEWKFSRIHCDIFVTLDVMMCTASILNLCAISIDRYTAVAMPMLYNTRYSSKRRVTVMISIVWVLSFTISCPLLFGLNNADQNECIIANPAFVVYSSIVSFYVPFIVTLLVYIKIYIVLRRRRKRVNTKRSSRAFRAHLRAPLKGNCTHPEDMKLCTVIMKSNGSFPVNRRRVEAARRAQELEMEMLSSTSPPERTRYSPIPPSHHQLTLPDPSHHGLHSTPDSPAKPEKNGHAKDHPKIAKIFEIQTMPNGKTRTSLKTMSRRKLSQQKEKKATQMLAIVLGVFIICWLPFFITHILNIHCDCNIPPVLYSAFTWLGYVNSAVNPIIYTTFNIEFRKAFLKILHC

D(2) dopamine receptor [4] = target: T2, D(2) dopamine receptor; experiment: Agonist activity at human recombinant D2 receptor expressed in HEK293 cells by FLIPR assay; assay type: functional, cell-based
Summary of the method: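 Calcium flux (FLIPR) in HEK-293 cells coexpressing recombinant human D2L with chimeric Gqo5. Efficacy is the maximal response relative to 10 µM dopamine (100%). EC50 is the concentration giving half-maximal stimulation. Values are means (SEM, n ≥ 3).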

D(2) dopamine receptor [5] = target: T2, D(2) dopamine receptor; experiment: Displacement of [125I]PIPAT from human recombinant D2L receptor expressed in HEK293 cells
Rattus norvegicus = experiment: Activity against penile erection in Wistar rat at 0.3 umol/kg, sc; assay type: functional
Summary of the method: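 Male Wistar rats, dosed subcutaneously, were weighed and adapted to a red-lit testing room for 60 min; experiments ran between 9:00 a.m. and 3:00 p.m. Erections were counted by direct observation for 60 min after dosing. The share of animals with one or more erections was reported as incidence (percent), n = 8-30 rats.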

SMILES	EC50 (D(4) dopamine receptor [1]) [nM]	Ki (D(4) dopamine receptor [2]) [nM]	IC50 (D(2) dopamine receptor [3]) [nM]	EC50 (D(2) dopamine receptor [4]) [nM]	Ki (D(2) dopamine receptor [5]) [nM]	Activity (Rattus norvegicus) [%]
CO/N=C(/CCN1CCN(c2ccccn2)CC1)c1cccnc1	33.3	130	> 10000	> 10000	1820	–
CO/N=C(/CCN1CCN(c2ccccn2)CC1)c1cccc(F)c1	60.2	6.4	> 10000	> 10000	46.6	–
CO/N=C(\CCN1CCC(c2ccccn2)CC1)c1ccc(Cl)cc1	195	134	> 10000	> 10000	25.3	–
CO/N=C(/CCN1CCN(c2ccccn2)CC1)c1cccc(C#N)c1	27.5	20.1	> 10000	> 10000	125	–
CO/N=C(/CCN1CCN(c2ccccn2)CC1)c1cc(F)cc(F)c1	46.7	6.3	> 10000	> 10000	225	–
CO/N=C(\CCN1CCN(c2ccccn2)CC1)c1cccc(F)c1	44.6	13.9	> 10000	> 10000	101	–
CO/N=C(/c1ccc(Cl)cc1)C(CNOC)CN1CCN(c2ccccn2)CC1 (stereo not drawn)	206	120	> 10000	> 10000	164	–
CO/N=C(/CCN1CCN(c2ccccn2)CC1)c1ccc(F)cc1	13.6	53.3	> 10000	> 10000	221	–
Cc1cccc(C(=O)NCN2CCN(c3ccccc3C#N)CC2)c1 [PD-168,077]	–	–	> 10000	> 10000	–	79
CO/N=C(/CCN1CCN(c2ccccn2)CC1)c1cccc(C)c1	61	32.1	> 10000	> 10000	68	–
CO/N=C(\c1ccc(Cl)cc1)C(O)CN1CCN(c2ccccn2)CC1 (stereo not drawn)	46	113	> 10000	> 10000	995	–
CO/N=C(\CCN1CCN(c2ccccn2)CC1)c1cccc(C)c1	27.6	8	> 10000	> 10000	68.4	–
CO/N=C(\CCN1CCN(c2ccccn2)CC1)c1cccc(Cl)c1	88.9	13.5	> 10000	> 10000	98.7	–
CO/N=C(/CCN1CCN(c2ccccn2)CC1)c1ccc(Cl)c(C)c1	98	11.6	> 10000	> 10000	60.9	–
CO/N=C(\CCN1CCN(c2ccccn2)CC1)c1ccccc1C	74	11.4	> 10000	> 10000	112	–
O/N=C(\CN1CCN(c2ccccn2)CC1)c1ccc(F)cc1	26	–	> 10000	> 10000	–	–
CCO/N=C(\CCN1CCN(c2cccc(OC)c2)CC1)c1ccccc1	2680	–	> 10000	> 10000	–	–
CO/N=C(\CCN1CCN(c2ccccn2)CC1)c1cc(C)cc(C)c1	175	–	> 10000	> 10000	–	–
CO/N=C(/CCN1CCN(c2ccccn2)CC1)c1ccc(Cl)c(Cl)c1	341	–	> 10000	> 10000	–	–
CO/N=C(\CCN1CCN(c2ccccn2)CC1)c1cccc(C#N)c1	63.7	–	> 10000	> 10000	–	–
CO/N=C(/c1ccc(Cl)cc1)C(O)CN1CCN(c2ccccn2)CC1 (stereo not drawn)	22.6	150	> 10000	> 10000	368	–

SMILES	EC50 (D(4) dopamine receptor [1]) [nM]	Ki (D(4) dopamine receptor [2]) [nM]	IC50 (D(2) dopamine receptor [3]) [nM]	EC50 (D(2) dopamine receptor [4]) [nM]	Ki (D(2) dopamine receptor [5]) [nM]	Activity (Rattus norvegicus) [%]
CCO/N=C(\CCN1CCN(c2ncccc2C#N)CC1)c1ccccc1	139	–	> 10000	> 10000	–	–
CO/N=C(\CCN1CCN(c2ccccn2)CC1)c1ccc(Br)cc1	183	–	> 10000	> 10000	–	–
CO/N=C(/c1ccc(Cl)cc1)C(C)CN1CCN(c2ccccn2)CC1 (stereo not drawn)	459	346	> 10000	> 10000	146	–
CO/N=C(/c1ccc(Cl)cc1)C(COC(C)C)CN1CCN(c2ccccn2)CC1 (stereo not drawn)	3210	–	> 10000	> 10000	–	–
CO/N=C(/CN1CCN(c2ccccn2)CC1)c1ccc(F)cc1	4290	–	> 10000	> 10000	–	–
N#CCO/N=C(\CCN1CCN(c2ccccn2)CC1)c1ccccc1	33	88	> 10000	> 10000	140	–
CO/N=C(/CCN1CCC(c2ccccn2)CC1)c1ccc(Cl)cc1	> 10000	90	> 10000	> 10000	19.4	–
Cc1cccc(/C(CCN2CCN(c3ccccn3)CC2)=N/O)c1	2.3	–	> 10000	> 10000	–	–
CO/N=C(/CCN1CCN(c2ccccn2)CC1)c1ccc(C)c(C)c1	91	–	> 10000	> 10000	–	–
O/N=C(/CN1CCN(c2ccccn2)CC1)c1ccc(F)cc1	> 10000	–	> 10000	> 10000	–	–
O/N=C(\CCCN1CCN(c2ccccn2)CC1)c1ccc(F)cc1	9.5	–	> 10000	> 10000	–	–
COC(CN1CCN(c2ccccn2)CC1)/C(=N/O)c1cccc(C)c1 (stereo not drawn)	5370	–	> 10000	> 10000	–	–
CO/N=C(/CCN1CCN(c2ccccn2)CC1)c1ccc(F)c(Cl)c1	95	–	> 10000	> 10000	–	–
CO/N=C(\CCN1CCCC(c2ccccn2)C1)c1ccc(Cl)cc1 (stereo not drawn)	606	–	> 10000	> 10000	–	–
CO/N=C(\CCN1CCN(c2ccccn2)CC1C)c1ccc(Cl)cc1 (stereo not drawn)	333	67.1	> 10000	> 10000	76.5	–
O/N=C(\CCN1CCN(c2ccccn2)CC1)c1cccc(F)c1	17.1	–	> 10000	> 10000	–	–
Cc1ccccc1/C(CCN1CCN(c2ccccn2)CC1)=N/O	4.2	–	> 10000	> 10000	–	–
CCO/N=C(\CCN1CCN(c2nccs2)CC1)c1ccccc1	81.8	168	> 10000	> 10000	257	–
C=CCO/N=C(\CCN1CCN(c2ccccn2)CC1)c1ccccc1	350	–	> 10000	> 10000	–	–
CCO/N=C(\CCN1CCN(c2ccc(OC)cc2)CC1)c1ccccc1	> 10000	–	> 10000	> 10000	–	–
